Assay results taken from ChEMBL document CHEMBL1641468, “Synthesis of modified siRNA bearing C-5 polyamine-substituted pyrimidine nucleoside in their 3'-overhang regions and its RNAi activity” (Bioorg Med Chem Lett, 2011).
Calls of active or inactive are those of the source. No cut-off for these calls is given here.

Tests used:
[1] = biological target: T1, Hepatocyte nuclear factor 4-alpha (Homo sapiens) (UniProt P41235); experiment: Inhibition of HNF4alpha mRNA expression in human HepG2 cells after 24 hrs by real-time RT-PCR
T1 sequence (whole entry): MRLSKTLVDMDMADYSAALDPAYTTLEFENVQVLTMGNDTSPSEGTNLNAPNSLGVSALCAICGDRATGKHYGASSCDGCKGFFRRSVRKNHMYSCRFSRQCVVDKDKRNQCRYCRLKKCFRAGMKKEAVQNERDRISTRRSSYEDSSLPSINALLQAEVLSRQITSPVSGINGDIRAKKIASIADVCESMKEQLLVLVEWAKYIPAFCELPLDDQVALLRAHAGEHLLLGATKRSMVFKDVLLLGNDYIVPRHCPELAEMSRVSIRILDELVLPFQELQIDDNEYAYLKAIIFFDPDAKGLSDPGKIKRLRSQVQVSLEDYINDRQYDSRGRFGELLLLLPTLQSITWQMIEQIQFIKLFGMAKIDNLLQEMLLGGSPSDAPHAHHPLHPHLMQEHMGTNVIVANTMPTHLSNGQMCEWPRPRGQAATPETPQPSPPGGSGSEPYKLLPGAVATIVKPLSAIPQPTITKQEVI

[2] = biological target: T1, Hepatocyte nuclear factor 4-alpha (Homo sapiens); experiment: Inhibition of HNF4alpha mRNA expression in human HepG2 cells after 24 hrs by RT-PCR analysis; format: cell-based; conditions: in the assay text read “after 48 hrs” for “after 24 hrs”
In short: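 HepG2 cells were grown in DMEM with 5% FBS at 37 °C and transfected with siRNA using a transfection reagent. After 24 h at 37 °C, the medium was changed to DMEM with 10% FBS and cells were incubated a further 24 h. Total RNA was reverse-transcribed for real-time PCR (40 cycles). HNF4α mRNA was normalized to GAPDH by ΔΔCt and expressed relative to nonsense control siRNA, using the mean Ct of duplicate PCRs from independent cells.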

Row | Activity [1] | Activity [2] | SMILES
1 | Active | Active | Cc1cn([C@H]2C[C@H](OP(=O)(O)OC[C@H]3O[C@@H](n4cc(C)c(=O)[nH]c4=O)C[C@@H]3O)[C@@H](COP(=O)(O)O[C@H]3[C@@H](O)[C@H](n4ccc(N)nc4=O)O[C@@H]3COP(=O)(O)O[C@H]3[C@@H](O)[C@H](n4ccc(N)nc4=O)O[C@@H]3COP(=O)(O)O[C@@H]3[C@H](O)[C@@H](COP(=O)(O)O[C@H]4[C@@H](O)[C@H](n5ccc(=O)[nH]c5=O)O[C@@H]4COP(=O)(O)O[C@H]4[C@@H](O)[C@H](n5ccc(N)nc5=O)O[C@@H]4COP(=O)(O)O[C@H]4[C@@H](O)[C@H](n5cnc6c(N)ncnc65)O[C@@H]4COP(=O)(O)O[C@H]4[C@@H](O)[C@H](n5ccc(N)nc5=O)O[C@@H]4COP(=O)(O)O[C@@H]4[C@H](O)[C@@H](COP(=O)(O)O[C@H]5[C@@H](O)[C@H](n6ccc(N)nc6=O)O[C@@H]5COP(=O)(O)O[C@H]5[C@@H](O)[C@H](n6cnc7c(N)ncnc76)O[C@@H]5COP(=O)(O)O[C@H]5[C@@H](O)[C@H](n6ccc(N)nc6=O)O[C@@H]5COP(=O)(O)O[C@H]5[C@@H](O)[C@H](n6ccc(N)nc6=O)O[C@@H]5COP(=O)(O)O[C@H]5[C@@H](O)[C@H](n6cnc7c(N)ncnc76)O[C@@H]5COP(=O)(O)O[C@H]5[C@@H](O)[C@H](n6ccc(N)nc6=O)O[C@@H]5COP(=O)(O)O[C@H]5[C@@H](O)[C@H](n6ccc(N)nc6=O)O[C@@H]5COP(=O)(O)O[C@H]5[C@@H](O)[C@H](n6ccc(=O)[nH]c6=O)O[C@@H]5COP(=O)(O)O[C@@H]5[C@H](O)[C@@H](COP(=O)(O)O[C@H]6[C@@H](O)[C@H](n7ccc(=O)[nH]c7=O)O[C@@H]6COP(=O)(O)O[C@H]6[C@@H](O)[C@H](n7ccc(=O)[nH]c7=O)O[C@@H]6COP(=O)(O)O)O[C@H]5n5cnc6c(=O)[nH]c(N)nc65)O[C@H]4n4cnc5c(=O)[nH]c(N)nc54)O[C@H]3n3cnc4c(=O)[nH]c(N)nc43)O2)c(=O)[nH]c1=O
2 | Active | Active | Cc1cn([C@H]2C[C@H](OP(=O)(O)OC[C@H]3O[C@@H](n4cc(C)c(=O)[nH]c4=O)C[C@@H]3O)[C@@H](COP(=O)(O)O[C@@H]3[C@H](O)[C@@H](COP(=O)(O)O[C@H]4[C@@H](O)[C@H](n5cnc6c(N)ncnc65)O[C@@H]4COP(=O)(O)O[C@H]4[C@@H](O)[C@H](n5ccc(N)nc5=O)O[C@@H]4COP(=O)(O)O[C@H]4[C@@H](O)[C@H](n5cnc6c(N)ncnc65)O[C@@H]4COP(=O)(O)O[C@@H]4[C@H](O)[C@@H](COP(=O)(O)O[C@@H]5[C@H](O)[C@@H](COP(=O)(O)O[C@H]6[C@@H](O)[C@H](n7ccc(=O)[nH]c7=O)O[C@@H]6COP(=O)(O)O[C@@H]6[C@H](O)[C@@H](COP(=O)(O)O[C@@H]7[C@H](O)[C@@H](COP(=O)(O)O[C@H]8[C@@H](O)[C@H](n9ccc(=O)[nH]c9=O)O[C@@H]8COP(=O)(O)O[C@@H]8[C@H](O)[C@@H](COP(=O)(O)O[C@H]9[C@@H](O)[C@H](n%10ccc(N)nc%10=O)O[C@@H]9COP(=O)(O)O[C@@H]9[C@H](O)[C@@H](COP(=O)(O)O[C@H]%10[C@@H](O)[C@H](n%11ccc(=O)[nH]c%11=O)O[C@@H]%10COP(=O)(O)O[C@@H]%10[C@H](O)[C@@H](COP(=O)(O)O[C@H]%11[C@@H](O)[C@H](n%12cnc%13c(N)ncnc%13%12)O[C@@H]%11COP(=O)(O)O[C@H]%11[C@@H](O)[C@H](n%12ccc(N)nc%12=O)O[C@@H]%11COP(=O)(O)O[C@@H]%11[C@H](O)[C@@H](COP(=O)(O)O[C@H]%12[C@@H](O)[C@H](n%13cnc%14c(=O)[nH]c(N)nc%14%13)O[C@@H]%12COP(=O)(O)O)O[C@H]%11n%11cnc%12c(=O)[nH]c(N)nc%12%11)O[C@H]%10n%10cnc%11c(=O)[nH]c(N)nc%11%10)O[C@H]9n9cnc%10c(=O)[nH]c(N)nc%109)O[C@H]8n8cnc9c(=O)[nH]c(N)nc98)O[C@H]7n7cnc8c(=O)[nH]c(N)nc87)O[C@H]6n6cnc7c(=O)[nH]c(N)nc76)O[C@H]5n5cnc6c(=O)[nH]c(N)nc65)O[C@H]4n4cnc5c(=O)[nH]c(N)nc54)O[C@H]3n3cnc4c(N)ncnc43)O2)c(=O)[nH]c1=O
3 | Active | Active | Cc1cn([C@H]2C[C@H](OP(=O)(O)OC[C@H]3O[C@@H](n4cc(CC(=O)NCCN(CCN)CCN)c(=O)[nH]c4=O)C[C@@H]3O)[C@@H](COP(=O)(O)O[C@H]3[C@@H](O)[C@H](n4ccc(N)nc4=O)O[C@@H]3COP(=O)(O)O[C@H]3[C@@H](O)[C@H](n4ccc(N)nc4=O)O[C@@H]3COP(=O)(O)O[C@@H]3[C@H](O)[C@@H](COP(=O)(O)O[C@H]4[C@@H](O)[C@H](n5ccc(=O)[nH]c5=O)O[C@@H]4COP(=O)(O)O[C@H]4[C@@H](O)[C@H](n5ccc(N)nc5=O)O[C@@H]4COP(=O)(O)O[C@H]4[C@@H](O)[C@H](n5cnc6c(N)ncnc65)O[C@@H]4COP(=O)(O)O[C@H]4[C@@H](O)[C@H](n5ccc(N)nc5=O)O[C@@H]4COP(=O)(O)O[C@@H]4[C@H](O)[C@@H](COP(=O)(O)O[C@H]5[C@@H](O)[C@H](n6ccc(N)nc6=O)O[C@@H]5COP(=O)(O)O[C@H]5[C@@H](O)[C@H](n6cnc7c(N)ncnc76)O[C@@H]5COP(=O)(O)O[C@H]5[C@@H](O)[C@H](n6ccc(N)nc6=O)O[C@@H]5COP(=O)(O)O[C@H]5[C@@H](O)[C@H](n6ccc(N)nc6=O)O[C@@H]5COP(=O)(O)O[C@H]5[C@@H](O)[C@H](n6cnc7c(N)ncnc76)O[C@@H]5COP(=O)(O)O[C@H]5[C@@H](O)[C@H](n6ccc(N)nc6=O)O[C@@H]5COP(=O)(O)O[C@H]5[C@@H](O)[C@H](n6ccc(N)nc6=O)O[C@@H]5COP(=O)(O)O[C@H]5[C@@H](O)[C@H](n6ccc(=O)[nH]c6=O)O[C@@H]5COP(=O)(O)O[C@@H]5[C@H](O)[C@@H](COP(=O)(O)O[C@H]6[C@@H](O)[C@H](n7ccc(=O)[nH]c7=O)O[C@@H]6COP(=O)(O)O[C@H]6[C@@H](O)[C@H](n7ccc(=O)[nH]c7=O)O[C@@H]6COP(=O)(O)O)O[C@H]5n5cnc6c(=O)[nH]c(N)nc65)O[C@H]4n4cnc5c(=O)[nH]c(N)nc54)O[C@H]3n3cnc4c(=O)[nH]c(N)nc43)O2)c(=O)[nH]c1=O
4 | Active | Active | NCCN(CCN)CCNC(=O)Cc1cn([C@H]2C[C@H](OP(=O)(O)OC[C@H]3O[C@@H](n4cc(CC(=O)NCCN(CCN)CCN)c(=O)[nH]c4=O)C[C@@H]3O)[C@@H](COP(=O)(O)O[C@H]3[C@@H](O)[C@H](n4ccc(N)nc4=O)O[C@@H]3COP(=O)(O)O[C@H]3[C@@H](O)[C@H](n4ccc(N)nc4=O)O[C@@H]3COP(=O)(O)O[C@@H]3[C@H](O)[C@@H](COP(=O)(O)O[C@H]4[C@@H](O)[C@H](n5ccc(=O)[nH]c5=O)O[C@@H]4COP(=O)(O)O[C@H]4[C@@H](O)[C@H](n5ccc(N)nc5=O)O[C@@H]4COP(=O)(O)O[C@H]4[C@@H](O)[C@H](n5cnc6c(N)ncnc65)O[C@@H]4COP(=O)(O)O[C@H]4[C@@H](O)[C@H](n5ccc(N)nc5=O)O[C@@H]4COP(=O)(O)O[C@@H]4[C@H](O)[C@@H](COP(=O)(O)O[C@H]5[C@@H](O)[C@H](n6ccc(N)nc6=O)O[C@@H]5COP(=O)(O)O[C@H]5[C@@H](O)[C@H](n6cnc7c(N)ncnc76)O[C@@H]5COP(=O)(O)O[C@H]5[C@@H](O)[C@H](n6ccc(N)nc6=O)O[C@@H]5COP(=O)(O)O[C@H]5[C@@H](O)[C@H](n6ccc(N)nc6=O)O[C@@H]5COP(=O)(O)O[C@H]5[C@@H](O)[C@H](n6cnc7c(N)ncnc76)O[C@@H]5COP(=O)(O)O[C@H]5[C@@H](O)[C@H](n6ccc(N)nc6=O)O[C@@H]5COP(=O)(O)O[C@H]5[C@@H](O)[C@H](n6ccc(N)nc6=O)O[C@@H]5COP(=O)(O)O[C@H]5[C@@H](O)[C@H](n6ccc(=O)[nH]c6=O)O[C@@H]5COP(=O)(O)O[C@@H]5[C@H](O)[C@@H](COP(=O)(O)O[C@H]6[C@@H](O)[C@H](n7ccc(=O)[nH]c7=O)O[C@@H]6COP(=O)(O)O[C@H]6[C@@H](O)[C@H](n7ccc(=O)[nH]c7=O)O[C@@H]6COP(=O)(O)O)O[C@H]5n5cnc6c(=O)[nH]c(N)nc65)O[C@H]4n4cnc5c(=O)[nH]c(N)nc54)O[C@H]3n3cnc4c(=O)[nH]c(N)nc43)O2)c(=O)[nH]c1=O
